From ChEMBL document CHEMBL1144702, “Synthesis and structure-activity relationship studies on tryprostatin A, an inhibitor of breast cancer resistance protein” (Bioorg Med Chem, 2008)
The source made the active and inactive calls. The calls are words filed in the database; no cut-off is given here.

How the values were obtained:
[1] = Cell cycle arrest in mouse tsFT210 cells assessed as accumulation at G1 phase at 100 uM after 18 hrs by flow cytometry; type: functional, cell-based
How it was run: (§1)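 Synchronous-culture assay: tsFT210 cells seeded at 1x10^5 cells/mL, preincubated 1 h at 32 °C, then incubated with compound 18 h at 32 °C; morphology checked by microscopy; DNA content by flow cytometry after staining with 50 μg/mL propidium iodide, 0.1% sodium citrate, 0.2% NP-40; nuclei/chromosomes stained with Hoechst 33258 after KCl swelling and Carnoy fixation.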

[2] = Cell cycle arrest in mouse tsFT210 cells assessed as accumulation at G2/M phase at 100 uM after 18 hrs by flow cytometry; type: functional, cell-based; how it was run: as §1
[3] = Antiproliferative activity against mouse tsFT210 cells after 48 hrs by WST-8 assay; type: functional, cell-based; details: tsFT210, 48 h
How it was run: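 tsFT210 cells (temperature-sensitive cdc2 mutant from mouse mammary carcinoma FM3A), kept in RPMI 1640 with 10% fetal calf serum at 32 °C; exponentially growing cells exposed to compound at 32 °C for 48 h, then WST-8 added for 4 h at 37 °C; absorbance at 450 nm read to estimate cell number; IC50 reported.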

[4] = Inhibition of tubulin polymerization in presence of microtubule-associated proteins
How it was run: (§2)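 Tubulin containing MAPs in PME buffer (100 mM PIPES pH 6.9, 2 mM EGTA, 1 mM MgSO4) with GTP and drug in DMSO, tubulin added last; 37 °C, absorbance change at 351 nm over 10 min. Drug concentration varied across runs for delta absorbance versus concentration curves; colchicine standard curves made for each tubulin batch.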

[5] = Cytotoxicity against human H520 cells at 10 uM after 72 hrs by Cell Titer 96 Aqueous Non-Radioactive assay; type: functional; details: NCI-H520, 72 h, read-out: Inhibition
How it was run: (§3)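 MCF7, NCI-H520 or PC-3 cells (RPMI-1640, 10% FBS) plated 1 × 10^4/well, 24 h at 37 °C, exposed 72 h to drug at 10 or 100 μM in DMSO or EtOH vehicle (controls usually 0.2%). Survival by MTS/PMS formazan absorbance at 490 nm, plate blank subtracted, as percent of vehicle wells; quadruplicate; etoposide or m-AMSA positive controls.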

[6] = Cytotoxicity against human H520 cells at 100 uM after 72 hrs by Cell Titer 96 Aqueous Non-Radioactive assay; type: functional; details: NCI-H520, 72 h, read-out: Inhibition; how it was run: as §3
MCF7 [7] = assay: Cytotoxicity against human MCF7 cells at 10 uM after 72 hrs by Cell Titer 96 Aqueous Non-Radioactive assay; type: functional; details: MCF7, 72 h, read-out: Inhibition; how it was run: as §3
MCF7 [8] = assay: Cytotoxicity against human MCF7 cells at 100 uM after 72 hrs by Cell Titer 96 Aqueous Non-Radioactive assay; type: functional; details: MCF7, 72 h, read-out: Inhibition; how it was run: as §3
PC-3 [9] = assay: Cytotoxicity against human PC3 cells at 10 uM after 72 hrs by Cell Titer 96 Aqueous Non-Radioactive assay; type: functional; details: PC-3, 72 h, read-out: Inhibition; how it was run: as §3
PC-3 [10] = assay: Cytotoxicity against human PC3 cells at 100 uM after 72 hrs by Cell Titer 96 Aqueous Non-Radioactive assay; type: functional; details: PC-3, 72 h, read-out: Inhibition; how it was run: as §3
MCF7 [11] = assay: Cytotoxicity against human MCF7 cells after 72 hrs by Cell Titer 96 Aqueous Non-Radioactive assay; type: functional; details: MCF7, 72 h
How it was run: (§4)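 MCF7, NCI-H520 and PC-3 cells in RPMI-1640 + 10% FBS, 2 mM L-glutamine, 0.1 mM non-essential amino acids; 1 × 10^4 cells/well, 24 h at 37 °C, then drug in DMSO or EtOH (<1%) for 72 h. Cells under 50% survival at 100 μM retested over further concentrations for GI50. MTS/PMS read at 490 nm, blank subtracted, versus vehicle wells; quadruplicate or more.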

PC-3 [12] = assay: Cytotoxicity against human PC3 cells after 72 hrs by Cell Titer 96 Aqueous Non-Radioactive assay; type: functional; details: PC-3, 72 h; how it was run: as §4
CCRF-CEM = assay: Cytotoxicity against human CCRF-CEM cells; type: functional
[13] = Cytotoxicity against human HL60 (TB) cells; type: functional; details: HL-60
K562 = assay: Cytotoxicity against human K562 cells; type: functional
MOLT-4 = assay: Cytotoxicity against human MOLT4 cells; type: functional
RPMI-8226 = assay: Cytotoxicity against human RPMI8226 cells; type: functional
SR = assay: Cytotoxicity against human SR cells; type: functional
HOP-92 = assay: Cytotoxicity against human HOP92 cells; type: functional
EKVX = assay: Cytotoxicity against human EKVX cells; type: functional
COLO 205 = assay: Cytotoxicity against human COLO205 cells; type: functional
OVCAR-3 = assay: Cytotoxicity against human OVCAR-3 cells; type: functional
IGROV-1 = assay: Cytotoxicity against human IGROV1 cells; type: functional
DU-145 = assay: Cytotoxicity against human DU145 cells; type: functional
LOX IMVI = assay: Cytotoxicity against human LOX IMVI cells; type: functional
[14] = Cytotoxicity against human […]; type: functional
BT-549 = assay: Cytotoxicity against human BT549 cells; type: functional
UO-31 = assay: Cytotoxicity against human UO31 cells; type: functional
[15] = Inhibition of tubulin polymerization in presence of microtubule-associated proteins at 60 uM; how it was run: as §2
HT-29 = assay: Cytotoxicity against human HT29 cells; type: functional

CC(C)=CCc1[nH]c2cc(N=C=S)ccc2c1C[C@@H]1NC(=O)[C@@H]2CCCN2C1=O
Activity [1]: Active | Activity [2]: Active | IC50 [3]: 50 µM

COc1ccc2c(C[C@@H]3NC(=O)[C@@H]4CCCN4C3=O)c[nH]c2c1
IC50 [3]: > 100 µM

CC(C)=CCc1[nH]c2cc([N+](=O)[O-])ccc2c1C[C@@H]1NC(=O)[C@@H]2CCCN2C1=O
IC50 [3]: > 100 µM

COc1ccc2c(C[C@@H]3NC(=O)[C@@H]4CCCN4C3=O)cn(C)c2c1
IC50 [3]: > 100 µM

CC(C)=CCc1[nH]c2cc(N)ccc2c1C[C@@H]1NC(=O)[C@@H]2CCCN2C1=O
IC50 [3]: > 100 µM

COc1ccc2c(C[C@@H]3NC(=O)[C@H](C(C)C)NC3=O)c(CC=C(C)C)[nH]c2c1
Activity [1]: Active | Activity [2]: Active | IC50 [3]: 19 µM

CC(C)=CCc1[nH]c2ccccc2c1C[C@@H]1NC(=O)[C@@H]2CCCN2C1=O [TRYPROSTATIN B]
IC50 [4]: > 700 µM | percent cell survival relative to vehicle at 10 µM [5]: 77.6% | cell survival (% of vehicle control) at 100 µM [6]: 60.5% | cell survival (% of vehicle control) at 10 µM (MCF7 [7]): 88.2% | cell survival (% of vehicle control) at 100 µM (MCF7 [8]): 66.7% | percent cell survival relative to vehicle control at 10 µM (PC-3 [9]): 95.5% | percent cell survival at 100 µM (PC-3 [10]): 68.9% | GI50 (MCF7 [11]): > 100 µM | GI50 (PC-3 [12]): > 100 µM | GI50 (CCRF-CEM): > 100 µM | GI50 [13]: > 100 µM | GI50 (K562): 56.1 µM | GI50 (MOLT-4): > 100 µM | GI50 (RPMI-8226): > 100 µM | GI50 (SR): 50.6 µM | GI50 (HOP-92): 43.1 µM | GI50 (EKVX): > 100 µM | GI50 (COLO 205): > 100 µM | GI50 (OVCAR-3): > 100 µM | GI50 (IGROV-1): > 100 µM | GI50 (DU-145): > 100 µM | GI50 (LOX IMVI): > 100 µM | GI50 [14]: > 100 µM | GI50 (BT-549): 58.2 µM | GI50 (UO-31): > 100 µM

COc1ccc2c(C[C@@H]3NC(=O)[C@@H]4CCCN4C3=O)c(Cc3ccccc3)[nH]c2c1
IC50 [3]: > 100 µM

CC(C)=CCc1[nH]c2ccccc2c1C[C@H]1NC(=O)[C@@H]2CCCN2C1=O
inhibition [15]: < 2% | percent cell survival relative to vehicle at 10 µM [5]: > 100% | cell survival (% of vehicle control) at 100 µM [6]: 76.5% | cell survival (% of vehicle control) at 10 µM (MCF7 [7]): > 100% | cell survival (% of vehicle control) at 100 µM (MCF7 [8]): > 100% | percent cell survival relative to vehicle control at 10 µM (PC-3 [9]): 97.3% | percent cell survival at 100 µM (PC-3 [10]): 68.5% | GI50 (MCF7 [11]): 25.9 µM | GI50 (PC-3 [12]): 24.8 µM | GI50 (CCRF-CEM): 22.2 µM | GI50 [13]: 55.7 µM | GI50 (K562): 31.8 µM | GI50 (MOLT-4): 34.9 µM | GI50 (RPMI-8226): 18.6 µM | GI50 (SR): 25.4 µM | GI50 (HOP-92): 2.94 µM | GI50 (EKVX): 20.7 µM | GI50 (COLO 205): 39.3 µM | GI50 (OVCAR-3): 28.7 µM | GI50 (IGROV-1): 32.3 µM | GI50 (DU-145): 59.5 µM | GI50 (LOX IMVI): 17.8 µM | GI50 [14]: 49.6 µM | GI50 (BT-549): 26.9 µM | GI50 (UO-31): 45.7 µM

COc1ccc2c(C[C@@H]3NC(=O)[C@H](C(C)C)NC3=O)c[nH]c2c1
IC50 [3]: > 100 µM

COc1ccc2c(C[C@@H]3NC(=O)[C@@H]4CCCN4C3=O)c(Cl)[nH]c2c1
IC50 [3]: > 100 µM

C=CCn1cc(C[C@@H]2NC(=O)[C@@H]3CCCN3C2=O)c2ccc(OC)cc21
Activity [1]: Active | IC50 [3]: 62 µM

C=CCc1[nH]c2cc(OC)ccc2c1C[C@@H]1NC(=O)[C@@H]2CCCN2C1=O
Activity [1]: Active | Activity [2]: Active | IC50 [3]: 60 µM

COc1ccc2c(C[C@@H]3NC(=O)[C@@H]4CCCN4C3=O)c(Br)[nH]c2c1
IC50 [3]: 96 µM

CC(C)=CCc1[nH]c2cc(N=[N+]=[N-])ccc2c1C[C@@H]1NC(=O)[C@@H]2CCCN2C1=O
Activity [1]: Active | Activity [2]: Active | IC50 [3]: 60 µM

COc1ccc2c(C[C@@H]3NC(=O)[C@@H]4CCCN4C3=O)cn(Cc3ccccc3)c2c1
Activity [1]: Active | IC50 [3]: 46 µM

COc1cc2c(c(OC)c1OC)-c1ccc(OC)c(=O)cc1[C@@H](NC(C)=O)CC2 [COLCHICINE]
IC50 [4]: 44.9 µM

COc1ccc2c(C[C@@H]3NC(=O)[C@@H]4CCCN4C3=O)c(CC=C(C)C)n(Cc3ccccc3)c2c1
IC50 [3]: 55 µM

COc1ccc2c(C[C@@H]3NC(=O)[C@H](Cc4ccccc4)NC3=O)c(CC=C(C)C)[nH]c2c1
IC50 [3]: 10 µM

COc1ccc2c(C[C@H]3NC(=O)[C@@H]4CCCN4C3=O)c(CC=C(C)C)[nH]c2c1
inhibition [15]: < 2% | percent cell survival relative to vehicle at 10 µM [5]: > 100% | cell survival (% of vehicle control) at 100 µM [6]: > 100% | cell survival (% of vehicle control) at 10 µM (MCF7 [7]): > 100% | cell survival (% of vehicle control) at 100 µM (MCF7 [8]): > 100% | percent cell survival relative to vehicle control at 10 µM (PC-3 [9]): > 100% | percent cell survival at 100 µM (PC-3 [10]): > 100% | GI50 (MCF7 [11]): 25.5 µM | GI50 (PC-3 [12]): 21.7 µM | GI50 (CCRF-CEM): 11.9 µM | GI50 [13]: 35 µM | GI50 (K562): 17.7 µM | GI50 (MOLT-4): 12.2 µM | GI50 (RPMI-8226): 7.76 µM | GI50 (SR): 11.3 µM | GI50 (EKVX): > 50 µM | GI50 (COLO 205): 12.4 µM | GI50 (HT-29): 16.1 µM | GI50 (OVCAR-3): > 50 µM | GI50 (IGROV-1): > 50 µM | GI50 (DU-145): 40 µM | GI50 (LOX IMVI): 33.5 µM | GI50 [14]: 13 µM | GI50 (BT-549): 9.77 µM | GI50 (UO-31): 27.3 µM

COc1ccc2c(C[C@@H]3NC(=O)[C@@H]4CCCN4C3=O)cn(CC=C(C)C)c2c1
IC50 [3]: > 100 µM

COC(=O)/C=C/c1[nH]c2cc(OC)ccc2c1C[C@@H]1NC(=O)[C@@H]2CCCN2C1=O
IC50 [3]: > 100 µM

C=CCn1c(CC=C(C)C)c(C[C@@H]2NC(=O)[C@@H]3CCCN3C2=O)c2ccc(OC)cc21
IC50 [3]: 75 µM
